Assay outcomes from PubChem.
LMPTP inh: LMPTP (human) inhibition | actives 0.22% (n = 360,000) | inhibition, % at 20 µM | recombinant LMPTP-A, OMFP fluorogenic substrate, fluorescence intensity | P24666;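 active = compounds that cut the enzyme signal by at least half of the control window in the single-dose screen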;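 note: plate controls were DMSO wells with enzyme plus substrate for no effect and substrate without enzyme for full effect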
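material = LMPTP-A | quantity = 0.625 nM enzyme | reagent = OMFP substrate, 400 µM final | buffer or medium = Bis-Tris pH 6.0, DTT, detergent | detection = endpoint fluorescence intensity from OMFP dephosphorylation | dosing = single 20 µM dose | read-out basis = % inhibition relative to no-enzyme and uninhibited control wells | control set = no-enzyme and uninhibited controls | timing = 50 min at room temperature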
STEP inh: STEP (human) phosphatase inhibition. P54829. recombinant STEP, OMFP fluorogenic substrate, fluorescence. inhibition, % at 20 µM. actives 0.25% (n = 360,000). AID 588621;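 active = inhibition at 20 µM, scaled per plate between control wells, above about 37%, limit read from the data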;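 note: 0% = DMSO with enzyme and substrate and 100% = substrate only without enzyme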
Target sequence (P54829 whole entry, looked up): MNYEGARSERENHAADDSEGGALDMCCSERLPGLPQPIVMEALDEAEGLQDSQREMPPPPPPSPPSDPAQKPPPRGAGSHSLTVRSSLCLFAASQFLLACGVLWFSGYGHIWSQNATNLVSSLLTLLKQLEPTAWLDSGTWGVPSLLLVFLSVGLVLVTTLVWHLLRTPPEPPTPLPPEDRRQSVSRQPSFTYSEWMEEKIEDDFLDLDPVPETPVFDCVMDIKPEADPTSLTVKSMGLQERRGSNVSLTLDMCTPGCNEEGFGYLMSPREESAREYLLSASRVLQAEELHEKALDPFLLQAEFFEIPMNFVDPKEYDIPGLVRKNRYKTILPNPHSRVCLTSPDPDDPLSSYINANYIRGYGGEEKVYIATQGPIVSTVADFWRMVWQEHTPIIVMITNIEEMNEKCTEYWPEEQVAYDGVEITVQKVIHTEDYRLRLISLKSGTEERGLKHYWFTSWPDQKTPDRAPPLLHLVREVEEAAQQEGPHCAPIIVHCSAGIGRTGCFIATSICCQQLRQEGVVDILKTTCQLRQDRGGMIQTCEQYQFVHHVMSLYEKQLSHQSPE
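Material: STEP (striatal-enriched tyrosine phosphatase) enzyme, cell-free | Medium: 50 mM Bis-Tris pH 6.0 with 2.5 mM DTT and 0.005% Tween 20 | Read-out: Percent inhibition scaled to no-enzyme and uninhibited-enzyme controls, plate-pattern corrected | Signal: Fluorescence read at 480 nm ex / 540 nm em | Times: 20 min reaction, room temperature, in the dark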
Scp-1 inhibitor: blocks human Scp-1 phosphatase activity; Q9GZU7; Recombinant Scp1, phosphopeptide, malachite green phosphate absorbance; inhibition, % at 20 µM; actives 0.88% (n = 340,000); AID 493091;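 active = inhibition above about 50% at 20 µM, limit read from the data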;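 note: plate controls were DMSO wells with enzyme for no effect and wells lacking enzyme for full effect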
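System: truncated SCP-1 phosphatase (76-261aa); medium: Tris acetate buffer pH 5.5 with MgCl2 and Tween-20; incubation: 45 min room-temperature reaction, 5 min colour, 30 min stabiliser; compound: single 20 µM dose, 1% DMSO; reagent: Phosphorylated 17-residue peptide substrate; read-out: % inhibition at 20 µM; technique: colorimetric free-phosphate detection, absorbance 630 nm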
DNMT1 inh: inhibitors of human DNMT1. DNMT1 molecular beacon, Hinp1I cleavage, fluorescence. inhibition (reported as % activation of signal), % at 10 µM. actives 0.83% (n = 360,000). AID 588458; in the data active = inhibition above about 50%
SUMO1-SIM PPI: alters human SUMO1 binding to SIM partners; P63165; SUMO1 binding to a labelled peptide, TR-FRET, 1 h; inhibition, % at 20 µM; actives 0.33% (n = 360,000); AID 602429; in the data active = inhibition above about 37%
* = called active by the depositor; . = no result given. Most compounds without a hit are left out; they make up all but 1.8% or so of the library.

SMILES	LMPTP inh	STEP inh	Scp-1 inhibitor	DNMT1 inh	SUMO1-SIM PPI
O=C(O)c1ccccc1N=Nc1c(O)[nH]c2ccc([N+](=O)[O-])cc12	20.6	46.0*	81.0*	16.7	110.6*
Oc1cccc(/C=N/Nc2nn3cnnc3c3ccccc23)c1	7.1	-3.2	-0.8	-0.1	84.0*
CC1=C(C)CC(C(=O)NC2CCN(C(C)C)CC2)C(C(=O)O)C1 (configuration not stated)	-4.2	-1.8	10.0	-0.6	-8.0
COc1ccc(/C=N/NC(=O)c2ccc(COCC(F)(F)C(F)F)cc2)cc1	-2.2	-0.7	-1.3	0.2	1.8
N#CCSc1ccccc1NC(=O)COC(=O)CCN1C(=O)C2CC=CCC2C1=O (configuration not stated)	0.5	-5.0	-2.4	-1.2	2.3
COc1cccc(-n2c(SCc3cc(=O)oc4cc(O)c(O)cc34)nc3ccccc3c2=O)c1	52.1*	12.0	31.9	30.6	2.1
Cc1ccn2cc(-c3ccc4c(c3)NC(=O)CO4)nc2c1	16.2	3.4	-1.4	1.0	53.9*
NS(=O)(=O)c1ccc(N/N=C/c2ccccc2Br)cc1	3.6	-2.7	-2.0	-2.6	59.6*
O=C(CCc1ccc(S(=O)(=O)N2CCOCC2)cc1)Nc1ccc(F)cc1[N+](=O)[O-]	0.3	0.1	2.6	-1.8	-29.2
Cc1ccc2c(c1)c(/C=C/c1cc[n+](C)cc1)c(C)n2C	12.6	-19.3	53.8*	22.7	-268.8
CC(=O)c1ccc(OCCOc2ccc([N+](=O)[O-])cc2)cc1	0.0	0.2	-10.4	2.4	-19.9
COc1ccc(-c2ccc3c(c2)c(Sc2ccccc2)c(-c2ccccc2)n3C)cn1	2.4	.	.	.	-4.5
COc1cccc(C(=O)C2CCCN(C(=O)CCC3=NNC(=O)CC3)C2)c1 (configuration not stated)	-1.7	-1.6	4.5	0.2	1.1
C#CCOCCOCCOCCNc1nc(N2CCN(C(=O)CCCCCCCCCCNC(=O)[C@H]([C@@H](C)CC)n3cc(CCCCN=C(N)N)nn3)CC2)nc(N2CCN(C(=O)CCCCCCCCCCNC(=O)[C@H](CO)n3cc(CCCCCN)nn3)CC2)n1	6.2	14.3	35.0	-80.9	47.0*
O=[N+]([O-])c1cc(/C=N/Nc2nc3ccccc3[nH]2)c(O)cc1O	.	.	55.7*	.	.
O=C(COC(=O)c1ccc(Br)o1)Nc1ccc2[nH]c(=O)[nH]c2c1	-0.7	2.4	1.1	7.8	38.5*
COc1cccc2c1C(=O)c1c(O)c3c(c(O)c1C2=O)C[C@@](O)(C(=O)CO)C[C@@H]3OC1CC(N)C(O)C(C)O1 (some centres not stated)	9.1	-20.6	-5.3	-202.3	91.5*
COc1ccc(N2CCN(C(=O)COC(=O)CC(NC(N)=O)c3ccc(Cl)cc3)CC2)cc1 (configuration not stated)	-1.8	-1.9	.	-1.1	1.8
CC(=O)NC(Cc1ccccc1)C(=O)Oc1ccc2ccccc2c1 (configuration not stated)	0.6	-3.9	1.8	-4.5	-0.8
CN(C)c1ccc(/C=C/c2ccc3c4ccccc4ccc3[n+]2-c2ccccc2)cc1	98.0*	16.3	6.3	39.7	37.1
Cc1cccc(C)c1NC(=O)CSC(=O)c1sc2ccccc2c1Cl	-0.2	0.1	-15.9	0.7	-10.1
CCN(CC)CCOC(=O)c1ccc(N/C=C(/C#N)c2nc(-c3ccc4c(c3)OCO4)cs2)cc1	21.7	85.6*	8.2	-66.6	64.7*
COc1cccc(CNC(=O)COC(=O)c2ccc(N3CCCC3=O)cc2)c1	-0.8	-3.2	.	0.4	-1.6
CC(C)(C)c1ccc(CS(=O)(=O)CC(O)CN2CCCC2=O)cc1 (configuration not stated)	-1.5	2.3	0.8	1.4	-1.9
CCC(COC)Oc1cc(NCc2ccccc2)c2ncn(C(C)C)c2c1 (configuration not stated)	3.3	-1.1	-5.0	54.0*	-0.9
O=C(NCc1ccccc1Cl)[C@H]1CCCN1C(=O)[C@H]1CCCN1C(=O)c1cccs1	-1.8	.	.	.	3.5
C#CCNC(=O)C[C@@H]1C[C@@]2(C(=O)OC)CC(C)(C)CC=C2N(CCc2ccc(OC)c(OC)c2)C1=O	1.3	.	.	.	-3.6
CCn1cc(C(=O)O)c(=O)c2cc(F)c(N3CCN(C(=O)Nc4ccccc4)CC3)cc21	51.2*	-0.6	-9.7	-1.6	10.2
